# Hits are enriched below; roughly 1.7% of the tested compounds scored in any of these assays.
# Vif imaging: blocks HIV Vif function; HEK293T cells, Vif self-association by quenched fluorescence, imaging, 24 h; inhibition, % at 7.49 µM; 0.35% of 340,000 active; AID 602346; in the data active = inhibition above about 50%, passing the limit was not always enough; inconclusive = no clear call, values can overlap the other calls; inactive = below about 31%
# Statin myotox sup: suppression of simvastatin myotoxicity | 0.78% of 330,000 active | AID 602340 | rescue of ATP level, % at 7.49 µM | C2C12 myotubes + simvastatin, ATP luminescence, 48 h; scaled: DMSO 0, geranylgeraniol control 100;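 active = mean ATP rescue above about 67%, or every replicate alone reaching that limit, limit read from the data, passing the limit was not always enough; inconclusive = no clear call, values can overlap the other calls; inactive = mean under the limit and some replicate under it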;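 note: myotubes were challenged with 10 µM simvastatin during compound exposure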
# SR-BI HDL uptake: inhibitors of mouse SR-BI mediated HDL lipid uptake; Q61009; ldlA[mSR-BI] CHO cells, DiI-HDL uptake fluorescence, 3 h; inhibition, % at 12.5 µM; 0.96% of 320,000 active; AID 488896;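 active = mean replicate inhibition of at least 70% and a set share of replicates each scoring 70 or more; inconclusive = meets just one of the two criteria; inactive = fails both criteria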;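 note: 0% = median of neutral control wells and 100% = median of positive control wells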
# Target sequence (Q61009 whole entry, looked up): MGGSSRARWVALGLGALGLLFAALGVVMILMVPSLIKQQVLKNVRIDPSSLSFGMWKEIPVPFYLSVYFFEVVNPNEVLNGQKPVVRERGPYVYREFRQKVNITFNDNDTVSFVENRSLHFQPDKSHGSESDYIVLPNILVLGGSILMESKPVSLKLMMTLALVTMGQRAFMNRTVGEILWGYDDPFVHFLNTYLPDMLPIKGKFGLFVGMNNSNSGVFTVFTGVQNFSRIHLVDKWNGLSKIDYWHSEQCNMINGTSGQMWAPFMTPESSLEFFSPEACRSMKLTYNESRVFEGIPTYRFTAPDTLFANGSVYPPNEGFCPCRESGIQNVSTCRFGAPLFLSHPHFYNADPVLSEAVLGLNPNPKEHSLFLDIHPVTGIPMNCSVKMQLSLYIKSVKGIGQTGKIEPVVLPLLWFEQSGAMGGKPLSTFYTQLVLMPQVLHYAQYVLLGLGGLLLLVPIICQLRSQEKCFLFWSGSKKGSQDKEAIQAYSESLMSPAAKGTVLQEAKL
# SR-BI DiI-HDL act: enhances SR-BI lipid uptake from DiI-HDL; CHO ldlA[mSR-BI] cells, DiI-HDL uptake fluorescence, 3 h; 100 = double the neutral-control signal; activation, % at 12.5 µM; 0.096% of 320,000 active; AID 504775;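 active = mean replicate activation of at least 60% and every replicate at or above 60%; inconclusive = mean or all-replicate condition met, but not both; inactive = mean below 60% and not all replicates reaching 60%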;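 note: 0% = median plate neutral-control signal and 100% = twice that signal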
#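 material = CHO ldlA[mSR-BI] cells | medium = Ham's F12 with 0.5% BSA, HEPES 25 mM, pH 7.4 | reagent = fluorescent DiI-HDL, 10 µg/mL final | compound dosing = single-point compound dose | incubation = 3 h, 37 °C | measured by = bottom-read fluorescence, 550/595 nm | measure = HDL uptake via cellular fluorescence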
# Starred values were filed as active, the others as inactive; u = inconclusive; x = no result given.
SMILES,Vif imaging,Statin myotox sup,SR-BI HDL uptake,SR-BI DiI-HDL act
Cc1cc2ncn(/N=C/c3ccc(-c4ccccc4)o3)c2cc1C,17,146*,-20,20
C[C@H]1CN([C@@H](C)CO)C(=O)c2cc(NC(=O)C3CCCCC3)ccc2O[C@@H]1CN(C)C(=O)Nc1ccc(C(F)(F)F)cc1,x,-9,x,x
Cc1occc1C(=O)Nc1sc2c(c1C(N)=O)CCCCC2,-5,-17,73*,-73
CCCNC(=O)N(C)C[C@H]1Oc2ncc(C3=CCCC3)cc2C(=O)N([C@@H](C)CO)C[C@@H]1C,x,5,x,x
CN(C)C(=O)C[C@H]1CC[C@@H]2[C@H](COC[C@H](O)CN2Cc2ccc(C(F)(F)F)cc2)O1,x,-9,x,x
O=[N+]([O-])c1ccc(N2CCCCC2)s1,7,125*,-3,3
O=C(Cc1ccccc1)NCc1cccnc1,-3,-1,0,0
CCOc1ccc(/C=C2/C(=N)N3OC(C)=CC3=NC2=O)cc1OC,39,-20,-86,86*
CCOc1ccccc1NC(=O)c1cc(-c2cc(OC)c(OC)c(OC)c2)nc2ccccc12,-12,3,72*,-72
CCOc1ccc(C(F)(F)F)cc1NC(=O)c1ccc(OC)c([N+](=O)[O-])c1,2,-29,80*,-80
CCC(=O)N1[C@H](CO)[C@H]2c3ccccc3N(S(=O)(=O)c3ccccc3C)C[C@H]21,x,19,x,x
COc1ccc(OC)c(Nc2nc(-c3cccs3)cs2)c1,-4,-12,92*,-92
O=C(NCc1ccccn1)Nc1ccccc1,9,10,-18,18
CCCNC(=O)Nc1ccc2c(c1)OC[C@@H](C)N(Cc1ccncc1)C[C@H](C)[C@@H](OC)CN(C)C2=O,x,-13,x,x
Cn1cnc(S(=O)(=O)N[C@H]2CC[C@@H](CC(=O)NCC3CC3)O[C@H]2CO)c1,x,0,x,x
Cc1ccc(-c2cc(C(=O)Nc3c(C)n(C)n(-c4ccccc4)c3=O)c3ccccc3n2)cc1,-4,62,74*,-74
Cc1ccc(/C=C/C(=O)Nc2ccc(Oc3ccccc3)cc2)o1,-9,x,24,-24
CCC(=O)Nc1ccc(-c2nnc(SCc3ccc(C(=O)Nc4nccs4)cc3)n2CC)cc1,67*,5,47,-47
COc1ccc(-c2csc(NC(=O)c3ccccc3NS(=O)(=O)c3ccc(C)cc3)n2)cc1,x,-162,93*,-93
Cc1ccc(C2C(=O)N(C3CCC(C)CC3)CC(=O)N2C2CCCC2)cc1 (configuration not stated),3,124*,-39,39
C[C@H](CO)N1C[C@H](C)[C@H](CN(C)Cc2ccc(Oc3ccccc3)cc2)Oc2ccc(NS(=O)(=O)c3ccc(F)cc3)cc2CC1=O,x,4,x,x
C[C@H]1CN([C@@H](C)CO)C(=O)c2cc(NS(=O)(=O)c3ccc(Cl)cc3)ccc2O[C@@H]1CN(C)S(=O)(=O)c1ccc(Cl)cc1,x,-38,x,x
NC(=O)c1cc(-c2ccccc2)nc(N2CCOCC2)n1,7,86*,6,-6
Cc1nc(CSc2ccc(Cl)cc2)cc(N2CC(C)OC(C)C2)n1 (configuration not stated),1,107*,17,-17
CC1(O)CC(c2ccc(Cl)cc2)=NN1C(=O)c1ccc([N+](=O)[O-])cc1 (configuration not stated),0,x,89*,-89
SMILES,Vif imaging,Statin myotox sup,SR-BI HDL uptake,SR-BI DiI-HDL act
O=C(C[C@H]1CC[C@H](NC(=O)c2ccc3c(c2)OCO3)[C@@H](CO)O1)NC1Cc2ccccc2C1,x,-1,x,x
CCOC(=O)N1CCC(NC(=O)c2ccc3c(c2)N(C)C(=O)/C(=C/c2cccc(OC)c2)S3)CC1,-4,-5,75*,-75
O=C(CN(c1cccc(Cl)c1)S(=O)(=O)c1ccc(Cl)cc1)NCc1ccccn1,-11,24,83*,-83
C/C=C/c1cnc2c(c1)C(=O)N([C@H](C)CO)C[C@@H](C)[C@H](CN(C)Cc1ccccc1)O2,x,-2,x,x
CCN1CC=C2C(C#N)=C(N)C(C#N)(C#N)C(CCc3ccccc3)C2C1 (configuration not stated),79*,-8,13,-13
COc1ccc(C=NNC(=O)CCCC(=O)NN=Cc2ccc(OC)c(OC)c2)cc1OC,2,x,17,-17
Cc1cc(C)c2nc(NNC(=O)c3cc(-c4cccs4)nc4ccccc34)sc2c1,-2,3,35,-35
C[C@@H]1CN([C@@H](C)CO)C(=O)CCCn2nncc2CO[C@@H]1CN(C)Cc1ccncc1,x,8,x,x
C[C@H](CO)N1C[C@H](C)[C@@H](CN(C)CC2CCCC2)Oc2ncc(C#Cc3ccncc3)cc2C1=O,x,103*,x,x
CCOc1cc(/C=N/NC(=O)c2cc(-c3cccc(OC)c3)nc3ccccc23)ccc1O,-17,x,x,x
O=[N+]([O-])c1ccc(Sc2cccc3cccnc23)c([N+](=O)[O-])c1,2,73*,29,-29
C[C@H]1CN([C@@H](C)CO)C(=O)c2cc(NS(C)(=O)=O)ccc2O[C@@H]1CN(C)C(=O)Nc1ccc(F)cc1,x,3,x,x
Cc1cccc(Nc2cc(=O)[nH]c(=O)[nH]2)c1,12,x,-28,28
CCOC(=O)C1=C(CN2CCN(C(=O)c3ccco3)CC2)NC(=O)NC1c1ccc(OC(C)C)cc1 (configuration not stated),-4,3,78*,-78
CCOC(=O)C(=CNCC(=O)OC)C(=O)OCC,20,107*,-6,6
CSc1nsc(/C=C/Nc2ccc(F)cc2)c1C#N,x,x,44,-44
CCN(CC)C(=O)c1[nH]cnc1C(=O)NCC(=O)OC(C)(C)C,21,93*,-14,14
O=C(Nc1ccc(F)cc1)N[C@@H]1CC[C@@H](CCn2cc(C3(O)CCCC3)nn2)O[C@@H]1CO,x,2,x,x
COc1ccc(-c2sc(NC(C)=O)nc2-c2ccccc2)cc1,-6,x,80*,-80
C[C@@H]1CN([C@@H](C)CO)C(=O)c2cc(NS(C)(=O)=O)ccc2O[C@@H](C)CCCCO[C@@H]1CN(C)Cc1ccc2c(c1)OCO2,x,-3,x,x
C/C(=N\NC(=O)c1nn(C)c(C)c1Br)c1ccc(NC(=O)C2CCCC2)cc1,-3,-31,80*,-80
Cc1ccc(Cn2c(C)c3cnn(CC(=O)NC4CCCC4)c(=O)c3c2C)cc1,-5,8,60,-60
Cc1ccc(S(=O)(=O)N2CCN(C(=O)c3c(-c4ccccc4)noc3C)CC2)cc1,52*,-1,x,x
O=C(N/N=C/c1cc([N+](=O)[O-])ccc1O)c1cccc(N2CCCC2=O)c1,12,-7,117*,-117
C[C@H](CO)N1C[C@H](C)[C@H](CN(C)S(=O)(=O)c2ccccc2)Oc2c(NC(=O)c3nc4ccccc4s3)cccc2C1=O,x,17,x,x
COc1cc(OC)cc(-c2c(C#Cc3ccsc3)c3cc(-c4ccc5cc[nH]c5c4)ccc3n2C)c1,-5,-36,72*,-72
Cc1cccc(OCC(=O)N2CCN(c3nnc(-c4ccccc4)c4ccccc34)CC2)c1,-2,x,80*,-80
